# Laboratory results from ChEMBL document CHEMBL1806391, “Synthesis and biological evaluation of novel 5-alkyl-2-arylthio-6-((3,4-dihydroquinolin-1(2H)-yl)methyl)pyrimidin-4(3H)-ones as potent non-nucleoside HIV-1 reverse transcriptase inhibitors” (Bioorg Med Chem, 2011).
# Active and inactive are the calls of the source. The calls are words filed in the database; no cut-off is given here.
# Tests used:
# [1] = test system: Human immunodeficiency virus 1; experiment: Antiviral activity against wild type Human immunodeficiency virus 1 3B infected in human MT4 cells assessed as protection against virus-induced cytotoxicity after 5 days by MTT assay; type: functional, organism-based; conditions: MT4, 120 h
# Procedure, shortened: (§1)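 MT-4 cells, spun 5 min at 1000 rpm, were resuspended at 6 × 10⁵ cells/mL and infected with HIV-1 IIIB or HIV-2 ROD. Compounds were added at the start in serial fivefold dilutions, in triplicate wells. Viability was read by MTT reduction at 540 and 690 nm five days post-infection. EC₅₀ is the concentration giving 50% protection from viral cytopathic effect, using the median OD of three wells.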
# [2] = test system: Human immunodeficiency virus 2; experiment: Antiviral activity against wild type Human immunodeficiency virus 2 ROD infected in human MT4 cells assessed as protection against virus-induced cytotoxicity after 5 days by MTT assay; type: functional, organism-based; conditions: Human immunodeficiency virus 2, ISOLATE ROD, MT4, 120 h; procedure, shortened: as §1
# [3] = molecular target: Human immunodeficiency virus type 1 reverse transcriptase (Human immunodeficiency virus 1, UniProt Q72547); experiment: Inhibition of HIV1 wild type RT using poly(rA)/oligo(dT)15 homopolymer template after 1 hrs by ELISA
# Procedure, shortened: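 Wild-type HIV-1 RT was run on a poly(rA)/oligo(dT)₁₅ template, with oligo(dT) immobilized on plates and biotin-dUTP incorporated, 1 h at 37 °C. After Tris-HCl pH 7.5 washes, incorporated biotin was detected colorimetrically by streptavidin–alkaline phosphatase with PNPP (1 mg/mL, pH 9.5), 30 min at 37 °C, stopped with 0.5 M NaOH.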
# [4] = test system: Human immunodeficiency virus 2; experiment: Antiviral activity against Human immunodeficiency virus 2 ROD infected in human MT4 cells assessed as inhibition of viral replication; type: functional, organism-based; conditions: ISOLATE ROD; procedure, shortened: as §1
# [5] = Cytotoxic activity against human MT4 cells assessed as viability of mock-infected cells after 5 days by MTT assay; type: cell-based
# Procedure, shortened: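 Mock-infected, exponentially growing MT-4 cells (6 × 10⁵ cells/mL) were exposed to serial fivefold compound dilutions in triplicate wells. After 5 days, viability was read by MTT formazan absorbance at 540 and 690 nm. CC₅₀ is the concentration that lowered OD540 of the mock-infected control by 50%, using the median OD of three wells.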
# [6] = Selectivity index, ratio of CC50 for human MT4 cells to EC50 for wild type Human immunodeficieny virus 1 3B infected in human MT4 cells; type: toxicity, cell-based; conditions: read-out: Ratio CC50/EC50
# Procedure, shortened: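 SI is CC₅₀ in mock-infected MT-4 cells divided by EC₅₀ against HIV-1 IIIB, both from 5-day MTT assays in triplicate wells.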
Structure (SMILES),EC50 [1],EC50 [2],IC50 [3],inhibition [4],CC50 at 120 h [5],selectivity ratio [6]
CCc1c(CN2CCCc3ccccc32)nc(SCC(=O)c2ccccc2)[nH]c1=O,0.24 µM,> 298 µM,30.7 µM,inactive,298 µM,1220
CCc1c(CN2CCCc3ccccc32)nc(SCc2ccc(F)cc2)[nH]c1=O,> 133 µM,> 133 µM,–,inactive,133 µM,< 1
CCc1c(CN2CCCc3ccccc32)nc(SCC(=O)c2ccc(F)cc2)[nH]c1=O,0.57 µM,> 156 µM,–,inactive,156 µM,273
O=c1cc(CN2CCCc3ccccc32)nc(SCc2ccc([N+](=O)[O-])cc2)[nH]1,≥ 49.5 µM,> 73.9 µM,–,inactive,73.9 µM,≤ 2
CCc1c(CN2CCCc3ccccc32)nc(SCc2ccc(C)cc2)[nH]c1=O,≥ 5.42 µM,> 160 µM,–,inactive,160 µM,< 29
CCc1c(CN2CCCc3ccccc32)nc(SCc2ccccc2)[nH]c1=O,> 4.8 µM,> 4.8 µM,–,inactive,4.8 µM,< 1
CCc1c(CN2CCCc3ccccc32)nc(SCC(=O)c2ccc(OC)cc2)[nH]c1=O,0.38 µM,> 61.8 µM,–,inactive,61.8 µM,164
Cc1ccc(C(=O)CSc2nc(CN3CCCc4ccccc43)c(C)c(=O)[nH]2)cc1,1.95 µM,> 62.4 µM,–,inactive,62.4 µM,32
O=C(CSc1nc(CN2CCCc3ccccc32)cc(=O)[nH]1)c1ccc([N+](=O)[O-])cc1,> 209 µM,> 209 µM,–,inactive,209 µM,< 1
CCc1c(CN2CCCc3ccccc32)nc(SCC(=O)c2ccc(C)cc2)[nH]c1=O,1.06 µM,> 288 µM,–,inactive,288 µM,271
O=c1cc(CN2CCCc3ccccc32)nc(SCc2ccc(Cl)cc2)[nH]1,> 53.6 µM,> 53.6 µM,–,inactive,> 53.6 µM,< 1
